Screening data from PubChem.
APJ antagonist: blocks the human apelin receptor APJ; hit rate 0.32% among 330,000; CHO-K1 APJ beta-arrestin complementation, luminescence; AID 2521; inhibition, % at 20 µM;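 active = inhibition above about 40% at 20 µM, limit read from the data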;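 note: cells challenged with 10 nM apelin-13 agonist together with compound; plate controls were apelin-13 plus DMSO wells for no effect and DMSO wells lacking apelin-13 for full effect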
Target sequence (P35414 whole entry, looked up): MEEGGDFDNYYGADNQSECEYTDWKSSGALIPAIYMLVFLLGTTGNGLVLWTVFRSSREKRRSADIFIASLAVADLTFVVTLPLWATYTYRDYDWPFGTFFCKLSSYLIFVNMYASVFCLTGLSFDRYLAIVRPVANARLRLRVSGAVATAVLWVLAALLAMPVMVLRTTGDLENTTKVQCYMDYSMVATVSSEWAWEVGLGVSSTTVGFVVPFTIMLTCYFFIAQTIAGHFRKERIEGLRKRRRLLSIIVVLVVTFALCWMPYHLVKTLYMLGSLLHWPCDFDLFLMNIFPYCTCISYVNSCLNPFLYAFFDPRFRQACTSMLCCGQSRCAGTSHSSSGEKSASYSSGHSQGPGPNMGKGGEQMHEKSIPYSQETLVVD
CCR6 antagonist: antagonists of human CCR6 receptor. P51684. CHO-K1 CCR6 PathHunter beta-arrestin, luminescence, CCL20-stimulated. inhibition, % at 20 µM. hit rate 0.49% among 340,000. AID 493098;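 active = compounds whose inhibition of the agonist-driven luminescence signal at 20 µM reaches about 50%, limit read from the data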;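 note: cells stimulated with CCL20 at 14 nM final; plate controls were DMSO with CCL20 for no effect and DMSO without agonist for full effect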
m5-HT2A agonist: activates the mouse 5-HT2A serotonin receptor; hit rate 0.66% among 360,000; AID 624169; CHO-K1 mHTR2A beta-arrestin complementation, luminescence; percent of 30 µM serotonin response; P35363; activation, % at 7.6 µM;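 active = activation above a run cutoff, the mean activation of all tested compounds plus 3 SD, cut at about 14% in these data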;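 note: 0% = plate median of compound wells and 100% = 30 µM serotonin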
APJ agonist: agonists of human APJ apelin receptor | CHO-K1 APJ PathHunter beta-arrestin, luminescence; 0% DMSO wells, 100% apelin | activation, % at 20 µM | P35414 | hit rate 0.11% among 330,000;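 active = activation more than six SD over the plate average, tested at 20 µM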;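 note: 0% = DMSO alone and 100% = apelin-13 at 10 nM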
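Assay system – PathHunter CHO-K1 APJ (AGTRL-1) beta-arrestin reporter cells · Compound – one dose, 20 µM compound, 1% DMSO · Timing – compound 90 min 25 °C, reagent 1 h · Measured by – luminescence from split beta-galactosidase complementation, Galacton Star/Emerald II substrate · Measure – beta-arrestin recruitment to APJ as agonist activity, luminescent signal · Benchmarks – DMSO vs Apelin-13 10 nM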
EBI2 block: EBI2 (human) antagonism | hit rate 0.81% among 360,000 | inhibition, % at 5 µM | AID 651636 | EBI2 beta-arrestin recruitment, luminescence, 7a,25-OHC stimulated; in the data active = inhibition above about 38%;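 note: enzyme fragment complementation signal reports receptor beta-arrestin coupling in cells; 0% = agonist plus DMSO wells and 100% = wells without agonist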
CXCR6 block: inhibitors of human CXCR6 receptor; inhibition, % at 20 µM; CHO-K1 PathHunter CXCR6 beta-arrestin, luminescence; AID 602244; hit rate 0.36% among 360,000; in the data active = inhibition above about 34%, passing the limit was not always enough;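 note: antagonist mode with CXCL16 agonist at 10 nM final; 0% = 10 nM CXCL16 with DMSO and 100% = unstimulated wells without agonist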
Starred values were filed as active, the others as inactive; / = no result shown; ! = not confirmed by another sample. Hits are enriched below; roughly 2.1% of the tested compounds scored in any of these assays.

SMILES	APJ antagonist	CCR6 antagonist	m5-HT2A agonist	APJ agonist	EBI2 block	CXCR6 block
Fc1ccc(Oc2nc(-c3ccccc3)nnc2C(F)(F)F)cc1	-2	30	1	-1	-7	30
COc1cc(/C=C2/C(=O)NN(c3cccc(F)c3)C2=O)ccc1OC(=O)c1ccco1	-1	0	2	-3	-20	40*
CCC(C(=O)N1CCCCCC1)n1nc(C)n2c(cc3occc32)c1=O (stereo not drawn)	4	14	8	-4	1	-5
Cn1cnc([N+](=O)[O-])c1S(=O)(=O)Oc1ccc(Cl)cc1	/	60*	5	/	14	52*
N#Cc1ccccc1COC(=O)CCC(=O)c1cccs1	0	4	-9	-4	-3	-4
CN(C)S(=O)(=O)c1ccc(C(=O)Nc2ccc3c(c2)CCC3)cc1	8	7	0	-1	56*	9
CCN(C(=O)COC(=O)/C=C/c1cccc([N+](=O)[O-])c1)c1c(N)n(Cc2ccccc2)c(=O)[nH]c1=O	-6	4	4	-3	-12	-2
COc1ccc(-n2nnnc2C(c2ccnc3ccccc23)N2CCN(C/C=C/c3ccccc3)CC2)cc1 (stereo not drawn)	/	/	-8	/	33	4
CC1(C(=O)Nc2cccc(C(F)(F)F)c2)Cc2c(-c3ccc4c(c3)OCO4)ccnc2O1 (stereo not drawn)	/	/	5	/	9	8
COc1ccc(C(=O)/C=C2/C(=O)Nc3ccccc32)c(OC)c1	25	25	3	2	80*	16
Cn1cnc([N+](=O)[O-])c1S(=O)(=O)Oc1cccc2ccccc12	/	74*	-2	/	20	49*
COc1cc(N/N=C(\C)c2ccc(O)c(C)c2)nc(-c2ccccc2)n1	-12	-14	2	-3	57*	-21
CC1CCN(C(=O)C2CCN(CCCc3ccccc3)CC2)CC1	8	/	/	-2	/	/
COc1cc(/C=N/N=C2/C(=O)Nc3ccccc32)cc(OC)c1O	34	61*	0	-6	-26	9
CC(=O)NC(CC(=O)Nc1ccc2c(c1)OCCO2)c1ccccc1 (stereo not drawn)	12	-10	-6	-2	-6	0
COc1ccc(CC(=O)Nc2cccc(-c3nnc(-c4ccccc4)o3)c2)cc1OC	/	0	1	/	-32	-11
Cc1c(CCOC(=O)C2C3CC4CC(C3)CC2C4)sc[n+]1CC(=O)c1ccc(Br)cc1 (stereo not drawn)	17	53*!	-9	-10	9	3
CCn1c(C)cc2c(c1=O)C(c1ccc3c(c1)OCO3)C(C#N)=C(N)O2 (stereo not drawn)	16	0	15*	-4	-8	2
Cc1ccc(P(=O)(CSC(=N)N)c2ccc(C)cc2)cc1	21	21	3	-5	14	19
COc1ccc(C2CCCN2C(=O)Nc2ccc(C)c(C)c2)cc1OC (stereo not drawn)	24	17	4	1	51*	6
COc1cc(-n2nc(C)c3c2OC(N)=C(C#N)C3c2ccccc2)c(Cl)c(Br)c1O (stereo not drawn)	34	70*	-8	-7	7	22
CCN1/C(=C\C=C2\C(=O)N(c3ccccc3)C(=S)N2C)Sc2ccccc21	/	63*	-1	/	25	40*
Cc1ccc(-n2c(Cl)c(Cl)nc(Cl)c2=O)cc1	/	82*	5	/	52*	61*
CCCCN(C)CCNC(=O)c1cc2c(-c3cccc(OC)c3)nn(C)c2s1	-9	16	-10	-3	9	-1
CCN(CC)C(=O)C1=C(C)N(Cc2ccc(OC)cc2)C(=O)C(CC(=O)NCCCN(C)C)C1 (stereo not drawn)	/	/	-1	/	1	1
SMILES	APJ antagonist	CCR6 antagonist	m5-HT2A agonist	APJ agonist	EBI2 block	CXCR6 block
Cc1cccc2c(N=Nc3ccc(S(=O)(=O)Nc4cccc(Cl)c4)cc3[N+](=O)[O-])c(O)[nH]c12	14	58*	4	-3	2	19
N#C/C(=C\c1cccc([N+](=O)[O-])c1)C(=O)NCc1ccc(Cl)cc1	/	/	-2	/	17	65*
C=CC(=O)N1C/C(=C/c2ccc(Cl)cc2)C(=O)/C(=C\c2ccc(Cl)cc2)C1	/	62*	1	/	75*	50*
CCOC(=O)c1[nH]c(C)c(C(=O)OCc2ccccc2F)c1C	-54	-2	-6	5	10	1
CC1(C(=O)O)CCCN1C(=O)c1ccco1 (stereo not drawn)	/	/	3	/	0	-5
N#Cc1c(C(F)(F)F)cc(-c2cccs2)nc1SCc1cccnc1	-3	14	17*	-3	13	6
CCN(CC)c1ccc2c(C)c(Cl)c(=O)oc2c1	-3	-3	6	-1	-3	1
COc1cc(C(=O)NCC(c2cccs2)N2CCOCC2)cc(OC)c1OC (stereo not drawn)	-10	-5	-7	-3	2	0
COc1ccc2[nH]c(C)c(CCN(Cc3cccs3)C(=S)Nc3ccccc3)c2c1	-37	22	8	-3	8	3
Cc1ccc(S(=O)(=O)N/N=C/c2cccc([N+](=O)[O-])c2)cc1	51*	37	1	-9	-9	9
N#CC(C#N)=C1C=CC=CN1/C(=C\c1ccco1)C(=O)c1ccc(Cl)cc1	/	117*	-2	/	74*	103*
CN1CCN(C2=C(Cl)C(=O)C(c3cnc(N4CCCCC4)s3)=C(Cl)C2=O)CC1	11	74*	1	11	-2	30
O=C(O)c1cc(-c2ccc(/C=N/Nc3ccc([N+](=O)[O-])cn3)o2)ccc1Cl	/	51*	-1	/	4	24
O=Cc1ccc(O)c2ncccc12	-3	45	-25	0	3	47*
O=C(N/N=C/c1cc(Br)cc(Br)c1O)c1cccc(N2CCCC2=O)c1	-23	54*	-5	0	5	-20
COCCc1ncc(CN2CCCCC2C(=O)Nc2ccc(Oc3ccccc3)nc2)cn1 (stereo not drawn)	5	-8	0	7	19	2
CCc1ccc2c(c1)NC(=O)C2(C)Cc1ccccc1 (stereo not drawn)	/	/	4	/	2	4
CCCCn1c(N)c(N(Cc2ccccc2OC)C(=O)c2sccc2C)c(=O)[nH]c1=O	19	6	-1	2	-12	4
O=C(Cn1c2ccccc2c2nc3n(c(=O)c21)CCCS3)Nc1ccccc1	0	12	-5	1	30	-1
